From ChEMBL document CHEMBL4706595, “1,3-Oxazine-2-one derived dual-targeted molecules against replicating and non-replicating forms of Mycobacterium tuberculosis” (Eur J Med Chem, 2020)
In brackets after ≈: the same amount, converted by molar mass.

Assays:
[1] = tested on: Mycobacterium tuberculosis; experiment: Antimycobacterial activity against isoniazid-resistant Mycobacterium tuberculosis H37Rv ATCC 35822 assessed as inhibition of bacterial growth by agar plate dilution method; format: functional
In short: (§1)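 MIC determined by agar plate dilution method; isoniazid and rifampin run as references.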

[2] = tested on: Mycobacterium tuberculosis; experiment: Antimycobacterial activity against rifampicin-resistant Mycobacterium tuberculosis H37Rv ATCC 35838 assessed as inhibition of bacterial growth by agar plate dilution method; format: functional; in short: as §1

SMILES | MIC [1] [µg/mL] | MIC [2] [µg/mL]
CC(C)=CCC/C(C)=C/COc1ccc(C(=O)OCCCOc2cccc(Nc3nc4ccccc4c(=O)o3)c2)cc1 | 4.4 (≈ 7.74 µM) | 2.6 (≈ 4.57 µM)
CC(C)=CCC/C(C)=C/CC/C(C)=C/COc1ccc(C(=O)OCCCOc2cccc(Nc3nc4ccccc4c(=O)o3)c2)cc1 | 2.3 (≈ 3.61 µM) | 1.8 (≈ 2.83 µM)
NNC(=O)c1ccncc1 [ISONIAZID] | > 8 | 0.25 (≈ 1.82 µM)
CO[C@H]1/C=C/O[C@@]2(C)Oc3c(C)c(O)c4c(O)c(c(/C=N/N5CCN(C)CC5)c(O)c4c3C2=O)NC(=O)/C(C)=C\C=C\[C@H](C)[C@H](O)[C@@H](C)[C@@H](O)[C@@H](C)[C@H](OC(C)=O)[C@@H]1C [RIFAMPIN] | 0.03 (≈ 0.0365 µM) | > 2
